In brackets after ≈: the same amount, converted by molar mass. Where a SMILES comes first, the peptide text is derived from it. [ ]: non-standard residue; d: D form. The star is where a group is joined. ξ: configuration not given here. Octanoyl(7-Me) = CC(C)CCCCCC(=O)*; Hexanoyl(4ξ-Me) = CCC(C)CCC(=O)*; dOrn = NCCC[C@@H](N)C(=O)O; Orn = NCCC[C@H](N)C(=O)O; Dap = NC[C@H](N)C(=O)O
What was measured:
Pseudomonas aeruginosa = experiment: Antibacterial activity Pseudomonas aeruginosa PAO1 assessed as inhibition of visible bacterial growth incubated for 18 hrs by microbroth dilution assay; format: functional
Outline: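 CLSI broth microdilution. Colonies from blood agar (16 h, 37 °C) grown in TSB at 37 °C, 220 rpm, to OD600 about 0.5, then diluted in MHB to 2 × 10^5 CFU/mL. Added to DMSO-stock compounds serially diluted in MHB in polypropylene plates. Sealed, 18 h at 37 °C, 600 rpm. MIC = lowest concentration with no visible growth; three technical replicates.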

Klebsiella pneumoniae = experiment: Antibacterial activity Klebsiella pneumoniae ATCC 13883 assessed as inhibition of visible bacterial growth incubated for 18 hrs by microbroth dilution assay; format: functional
Outline: (§1)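 CLSI broth microdilution. Strains streaked from glycerol stocks onto blood agar (16 h, 37 °C); single colonies grown in TSB at 37 °C, 220 rpm, to OD600 about 0.5. Diluted in MHB to 2 × 10^5 CFU/mL and mixed 1:1 with compounds serially diluted in MHB from DMSO stocks (colistin from water stocks), polypropylene plates. Sealed, 18 h at 37 °C, 600 rpm. MIC taken as lowest concentration preventing visible growth, three technical replicates.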

Staphylococcus aureus = experiment: Antibacterial activity Staphylococcus aureus USA300 assessed as inhibition of visible bacterial growth incubated for 18 hrs by microbroth dilution assay; format: functional; outline: as §1
Acinetobacter baumannii = experiment: Antibacterial activity Acinetobacter baumannii ATCC 17961 assessed as inhibition of visible bacterial growth incubated for 18 hrs by microbroth dilution assay; format: functional; outline: as §1
Escherichia coli [1] = experiment: Antibacterial activity Escherichia coli MCR-1 assessed as inhibition of visible bacterial growth incubated for 18 hrs by microbroth dilution assay; format: functional
Outline: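 Colistin-resistant E. coli 25922 carrying MCR-1, grown from glycerol stock in kanamycin-supplemented TSB for 16 h at 37 °C, 220 rpm. Diluted 100-fold in kanamycin-supplemented TSB and grown to OD600 about 0.5, then diluted in MHB to 2 × 10^5 CFU/mL. Combined 1:1 with MHB serial dilutions of compounds. Sealed, 18 h at 37 °C, 600 rpm; lowest concentration without visible growth, triplicate technical replicates.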

Escherichia coli [2] = experiment: Antibacterial activity Escherichia coli ATCC 25922 assessed as inhibition of visible bacterial growth incubated for 18 hrs by microbroth dilution assay; format: functional; outline: as §1
[3] = Hemolytic activity in sheep red blood cell assessed as hemolysis at 1 to 128 ug/ml incubated for 1 hrs relative to control; format: toxicity, cell-based, Ovis aries, Erythrocyte; settings: sheep red blood cells (erythrocytes), at 1 to 128 µg/mL, dose 1-128 µg/ml, read-out: Activity
Outline: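 Defibrinated sheep erythrocytes washed five times in PBS with 0.002% Tween20 and normalized so the Triton control reads 2.5–3.0 at 415 nm. Mixed 1:1 with compound serial dilutions (128–1 μg/mL) and incubated 1 h at 37 °C, 500 rpm. Supernatant A415 is background-corrected with buffer and expressed as percent of 0.1% Triton X-100 (final). Run in triplicate.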

SMILES	MIC (Pseudomonas aeruginosa)	MIC (Klebsiella pneumoniae)	MIC (Staphylococcus aureus)	MIC (Acinetobacter baumannii)	MIC (Escherichia coli [1])	MIC (Escherichia coli [2])	hemolysis at 1 h [3]
CCC(C)CCC(=O)N[C@H](CC(N)=O)C(=O)N[C@H](Cc1ccc(O)cc1)C(=O)N[C@H](Cc1c[nH]c2ccccc12)C(=O)N[C@H](CCCN)C(=O)N[C@@H](CCCN)C(=O)NCC(=O)N[C@H](CCCN)C(=O)N[C@@H](Cc1c[nH]c2ccccc12)C(=O)N[C@H](C(=O)N[C@H](C(=O)N[C@@H](C)C(=O)N[C@@H](CO)C(N)=O)[C@@H](C)CC)[C@@H](C)O (stereo partly specified) ({Hexanoyl(4ξ-Me)}-[dN][dY][dW][dOrn][Orn]G[dOrn]WTIAS-NH2)	16 µg/mL (≈ 10.3 µM)	> 32 µg/mL	> 32 µg/mL	32 µg/mL (≈ 20.6 µM)	32 µg/mL (≈ 20.6 µM)	32 µg/mL (≈ 20.6 µM)	
CCC(C)CCC(=O)N[C@H](CC(N)=O)C(=O)N[C@H](Cc1ccc(O)cc1)C(=O)N[C@H](Cc1c[nH]c2ccccc12)C(=O)N[C@H](CCCN)C(=O)N[C@@H](CCCN)C(=O)NCC(=O)N[C@H](C)C(=O)N[C@@H](Cc1c[nH]c2ccccc12)C(=O)N[C@H](C(=O)N[C@H](C(=O)NCC(=O)N[C@@H](CO)C(N)=O)[C@@H](C)CC)[C@@H](C)O (stereo partly specified) ({Hexanoyl(4ξ-Me)}-[dN][dY][dW][dOrn][Orn]G[dA]WTIGS-NH2)	32 µg/mL (≈ 21.4 µM)	> 32 µg/mL	> 32 µg/mL	16 µg/mL (≈ 10.7 µM)	> 32 µg/mL	> 32 µg/mL	
CC[C@H](C)[C@H](NC(=O)[C@@H](NC(=O)[C@H](Cc1c[nH]c2ccccc12)NC(=O)[C@@H](CCCN)NC(=O)CNC(=O)[C@H](C)NC(=O)[C@@H](CCCN)NC(=O)[C@@H](Cc1c[nH]c2ccccc12)NC(=O)[C@@H](Cc1ccc(O)cc1)NC(=O)[C@@H](CO)NC(=O)CCCCCC(C)C)[C@@H](C)O)C(=O)N[C@@H](CC(N)=O)C(=O)NCC(=O)NCC(N)=O ({Octanoyl(7-Me)}-[dS][dY][dW][dOrn]AG[dOrn]WTINGG-NH2)					> 32 µg/mL		
CCC(C)CCC(=O)N[C@H](CC(N)=O)C(=O)N[C@H](Cc1ccc(O)cc1)C(=O)N[C@H](C)C(=O)N[C@H](CCCN)C(=O)N[C@@H](CCCN)C(=O)NCC(=O)N[C@H](CCCN)C(=O)N[C@@H](Cc1c[nH]c2ccccc12)C(=O)N[C@H](C(=O)N[C@H](C(=O)NCC(=O)N[C@@H](CO)C(N)=O)[C@@H](C)CC)[C@@H](C)O (stereo partly specified) ({Hexanoyl(4ξ-Me)}-[dN][dY][dA][dOrn][Orn]G[dOrn]WTIGS-NH2)	32 µg/mL (≈ 22.5 µM)	> 32 µg/mL	> 32 µg/mL	> 32 µg/mL	> 32 µg/mL	> 32 µg/mL	
CCC(C)CCC(=O)N[C@H](CC(N)=O)C(=O)N[C@H](C)C(=O)N[C@H](Cc1c[nH]c2ccccc12)C(=O)N[C@H](CCCN)C(=O)N[C@@H](CCCN)C(=O)NCC(=O)N[C@H](CCCN)C(=O)N[C@@H](Cc1c[nH]c2ccccc12)C(=O)N[C@H](C(=O)N[C@H](C(=O)NCC(=O)N[C@@H](CO)C(N)=O)[C@@H](C)CC)[C@@H](C)O (stereo partly specified) ({Hexanoyl(4ξ-Me)}-[dN][dA][dW][dOrn][Orn]G[dOrn]WTIGS-NH2)	16 µg/mL (≈ 11.1 µM)	> 32 µg/mL	> 32 µg/mL	> 32 µg/mL	> 32 µg/mL	> 32 µg/mL	
CCC(C)CCC(=O)N[C@H](CC(N)=O)C(=O)N[C@H](Cc1ccc(O)cc1)C(=O)N[C@H](Cc1c[nH]c2ccccc12)C(=O)N[C@H](CCCN)C(=O)N[C@@H](CCCN)C(=O)NCC(=O)N[C@H](CCCN)C(=O)N[C@@H](Cc1c[nH]c2ccccc12)C(=O)N[C@@H](CO)C(=O)N[C@H](C(=O)NCC(N)=O)[C@@H](C)CC (stereo partly specified) ({Hexanoyl(4ξ-Me)}-[dN][dY][dW][dOrn][Orn]G[dOrn]WSIG-NH2)	2 µg/mL (≈ 1.39 µM)	4 µg/mL (≈ 2.79 µM)	> 32 µg/mL	8 µg/mL (≈ 5.57 µM)	8 µg/mL (≈ 5.57 µM)	4 µg/mL (≈ 2.79 µM)	
CCC(C)CCC(=O)N[C@H](CC(N)=O)C(=O)N[C@H](Cc1ccc(O)cc1)C(=O)N[C@H](Cc1c[nH]c2ccccc12)C(=O)N[C@H](CCCN)C(=O)N[C@@H](CCCN)C(=O)N[C@@H](C)C(=O)N[C@H](CCCN)C(=O)N[C@@H](Cc1c[nH]c2ccccc12)C(=O)N[C@H](C(=O)N[C@H](C(=O)NCC(=O)N[C@@H](CO)C(N)=O)[C@@H](C)CC)[C@@H](C)O (stereo partly specified) ({Hexanoyl(4ξ-Me)}-[dN][dY][dW][dOrn][Orn]A[dOrn]WTIGS-NH2)	32 µg/mL (≈ 20.6 µM)	> 32 µg/mL	> 32 µg/mL	32 µg/mL (≈ 20.6 µM)	32 µg/mL (≈ 20.6 µM)	32 µg/mL (≈ 20.6 µM)	
CCC(C)CCC(=O)N[C@H](CC(N)=O)C(=O)N[C@H](Cc1ccc(O)cc1)C(=O)N[C@H](Cc1c[nH]c2ccccc12)C(=O)N[C@H](CCCN)C(=O)N[C@@H](CCCN)C(=O)NCC(=O)N[C@H](CCCN)C(=O)N[C@@H](Cc1c[nH]c2ccccc12)C(=O)N[C@H](C(=O)N[C@H](C(=O)NCC(=O)N[C@@H](C)C(N)=O)[C@@H](C)CC)[C@@H](C)O (stereo partly specified) ({Hexanoyl(4ξ-Me)}-[dN][dY][dW][dOrn][Orn]G[dOrn]WTIGA-NH2)	8 µg/mL (≈ 5.26 µM)	8 µg/mL (≈ 5.26 µM)	> 32 µg/mL	4 µg/mL (≈ 2.63 µM)	8 µg/mL (≈ 5.26 µM)	8 µg/mL (≈ 5.26 µM)	
CCC(C)CCC(=O)N[C@H](CC(N)=O)C(=O)N[C@H](Cc1ccc(O)cc1)C(=O)N[C@H](Cc1c[nH]c2ccccc12)C(=O)N[C@H](CCCN)C(=O)N[C@@H](CCCN)C(=O)NCC(=O)N[C@H](CCCN)C(=O)N[C@@H](C)C(=O)N[C@H](C(=O)N[C@H](C(=O)NCC(=O)N[C@@H](CO)C(N)=O)[C@@H](C)CC)[C@@H](C)O (stereo partly specified) ({Hexanoyl(4ξ-Me)}-[dN][dY][dW][dOrn][Orn]G[dOrn]ATIGS-NH2)	32 µg/mL (≈ 22.5 µM)	> 32 µg/mL	> 32 µg/mL	> 32 µg/mL	> 32 µg/mL	> 32 µg/mL	
CCC(C)CCC(=O)N[C@H](CC(N)=O)C(=O)N[C@H](Cc1ccc(O)cc1)C(=O)N[C@H](Cc1c[nH]c2ccccc12)C(=O)N[C@H](CCCN)C(=O)N[C@@H](CCCN)C(=O)NCC(=O)N[C@H](CCCN)C(=O)N[C@@H](Cc1c[nH]c2ccccc12)C(=O)N[C@@H](CC(=O)O)C(=O)N[C@H](C(=O)NCC(N)=O)[C@@H](C)CC (stereo partly specified) ({Hexanoyl(4ξ-Me)}-[dN][dY][dW][dOrn][Orn]G[dOrn]WDIG-NH2)					> 32 µg/mL	> 32 µg/mL	
CCC(C)CCC(=O)N[C@H](CC(N)=O)C(=O)N[C@H](Cc1ccc(O)cc1)C(=O)N[C@H](Cc1c[nH]c2ccccc12)C(=O)N[C@H](CCCN)C(=O)N[C@@H](C)C(=O)NCC(=O)N[C@H](CCCN)C(=O)N[C@@H](Cc1c[nH]c2ccccc12)C(=O)N[C@H](C(=O)N[C@H](C(=O)NCC(=O)N[C@@H](CO)C(N)=O)[C@@H](C)CC)[C@@H](C)O (stereo partly specified) ({Hexanoyl(4ξ-Me)}-[dN][dY][dW][dOrn]AG[dOrn]WTIGS-NH2)	32 µg/mL (≈ 21.4 µM)	> 32 µg/mL	> 32 µg/mL	> 32 µg/mL	> 32 µg/mL	> 32 µg/mL	
CCC(C)CCC(=O)N[C@H](C)C(=O)N[C@H](Cc1ccc(O)cc1)C(=O)N[C@H](Cc1c[nH]c2ccccc12)C(=O)N[C@H](CCCN)C(=O)N[C@@H](CCCN)C(=O)NCC(=O)N[C@H](CCCN)C(=O)N[C@@H](Cc1c[nH]c2ccccc12)C(=O)N[C@H](C(=O)N[C@H](C(=O)NCC(=O)N[C@@H](CO)C(N)=O)[C@@H](C)CC)[C@@H](C)O (stereo partly specified) ({Hexanoyl(4ξ-Me)}-[dA][dY][dW][dOrn][Orn]G[dOrn]WTIGS-NH2)	8 µg/mL (≈ 5.36 µM)	16 µg/mL (≈ 10.7 µM)	> 32 µg/mL	8 µg/mL (≈ 5.36 µM)	16 µg/mL (≈ 10.7 µM)	16 µg/mL (≈ 10.7 µM)	
CCC(C)CCC(=O)N[C@H](CC(N)=O)C(=O)N[C@H](Cc1ccc(O)cc1)C(=O)N[C@H](Cc1c[nH]c2ccccc12)C(=O)N[C@H](CCCN)C(=O)N[C@@H](CCCN)C(=O)NCC(=O)N[C@H](CCCN)C(=O)N[C@@H](Cc1c[nH]c2ccccc12)C(=O)N[C@@H](C)C(=O)N[C@H](C(=O)NCC(=O)N[C@@H](CO)C(N)=O)[C@@H](C)CC (stereo partly specified) ({Hexanoyl(4ξ-Me)}-[dN][dY][dW][dOrn][Orn]G[dOrn]WAIGS-NH2)	4 µg/mL (≈ 2.65 µM)	16 µg/mL (≈ 10.6 µM)	> 32 µg/mL	16 µg/mL (≈ 10.6 µM)	16 µg/mL (≈ 10.6 µM)	8 µg/mL (≈ 5.31 µM)	
CC[C@H](C)[C@H](NC(=O)[C@H](CN)NC(=O)[C@H](Cc1c[nH]c2ccccc12)NC(=O)[C@@H](CCCN)NC(=O)CNC(=O)[C@H](CCCN)NC(=O)[C@@H](CCCN)NC(=O)[C@@H](Cc1c[nH]c2ccccc12)NC(=O)[C@@H](Cc1ccc(O)cc1)NC(=O)[C@@H](CO)NC(=O)CCCCCC(C)C)C(=O)N[C@@H](CC(N)=O)C(=O)NCC(=O)NCC(N)=O ({Octanoyl(7-Me)}-[dS][dY][dW][dOrn][Orn]G[dOrn]W[Dap]INGG-NH2)	18 µg/mL (≈ 11.2 µM)						< 0.1%

From ChEMBL document CHEMBL5380865, “Linearization of the Brevicidine and Laterocidine Lipopeptides Yields Analogues That Retain Full Antibacterial Activity” (J Med Chem, 2023)
